# Assay results from ChEMBL document CHEMBL1926569, “Novel (E)-1-(4-methyl-2-(alkylamino)thiazol-5-yl)-3-arylprop-2-en-1-ones as potent antimicrobial agents” (2011).
# Experiments:
# Enterococcus faecalis [1] = test: Antibacterial activity against Enterococcus faecalis isolated from human incubated for 24 hrs followed by serial sub-cultivation for 24 hrs by microdilution; type: functional
# Method in brief: (§1)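 MBC: after the 24 h LB broth microdilution (1.0 × 10⁴ CFU per well, 160 rpm), wells were serially sub-cultured into fresh broth plates and incubated a further 24 h. MBC is the lowest concentration with no visible growth, taken as 99.5% killing of the original inoculum. Duplicate, repeated three times.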
# Pseudomonas aeruginosa [2] = test: Ratio of ampicillin MIC to compound MIC for Pseudomonas aeruginosa ATCC 27853; type: functional
# Talaromyces funiculosus [3] = test: Antifungal activity against Penicillium funiculosum ATCC 36839 after 72 hrs by serial dilution technique; type: functional; settings: ATCC 36839, 72 h
# Method in brief: (§2)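 Modified microdilution in 96-well plates. Fungi were kept on malt agar at 4 °C. Spores were washed off in sterile 0.85% saline with 0.1% Tween 80. Compounds were dissolved at 1 mg/ml in 5% DMSO with 0.1% Tween 80 and added to malt broth with inoculum. Plates were shaken at 160 rpm for 72 h at 28 °C. Duplicate, repeated three times.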
# Aspergillus fumigatus [4] = test: Ratio of ketoconazole to compound for Aspergillus fumigatus isolated from human; type: functional
# Penicillium ochrochloron [5] = test: Antifungal activity against Penicillium ochrochloron ATCC 9112 after 72 hrs by serial dilution technique; type: functional; settings: ATCC 9112, 72 h; method in brief: as §2
# Aspergillus ochraceus [6] = test: Antifungal activity against Aspergillus ochraceus ATCC 12066 after 72 hrs by serial dilution technique; type: functional; settings: ATCC 12066, 72 h; method in brief: as §2
# Candida albicans [7] = test: Antifungal activity against Candida albicans isolated from human incubated for 72 hrs followed by serial sub-cultivation for 72 hrs by serial dilution technique; type: functional
# Method in brief: (§3)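 MFC: material from 72 h malt broth microdilution wells was serially sub-cultured into fresh broth plates and incubated a further 72 h at 28 °C. Fungicidal concentration is taken from growth after sub-culture. Duplicate, repeated three times.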
# Candida albicans [8] = test: Ratio of ketoconazole to compound for Candida albicans isolated from human; type: functional
# Talaromyces funiculosus [9] = test: Antifungal activity against Penicillium funiculosum ATCC 36839 incubated for 72 hrs followed by serial sub-cultivation for 72 hrs by serial dilution technique; type: functional; settings: ATCC 36839, 72 h; method in brief: as §3
# Micrococcus flavus [10] = test: Antibacterial activity against Micrococcus flavus ATCC 10240 incubated for 24 hrs followed by serial sub-cultivation for 24 hrs by microdilution; type: functional; settings: ATCC 10240, 24 h; method in brief: as §1
# Aspergillus ochraceus [11] = test: Antifungal activity against Aspergillus ochraceus after 72 hrs by serial dilution technique
# Pseudomonas aeruginosa [12] = test: Antibacterial activity against Pseudomonas aeruginosa ATCC 27853 after 24 hrs by microdilution method; type: functional; settings: ATCC 27853, 24 h
# Method in brief: (§4)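 Broth microdilution in 96-well plates. Bacterial suspensions were adjusted in sterile saline to 1.0 × 10⁵ CFU/ml, prepared daily and kept at 4 °C. Compound was added to LB broth with 1.0 × 10⁴ CFU per well and shaken at 160 rpm for 24 h at […] (so in the source). MIC is the lowest concentration with no visible growth under a binocular microscope. OD655 was also read. Duplicate, repeated three times.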
# Aspergillus niger [13] = test: Ratio of bifonazole to compound for Aspergillus niger ATCC 6275; type: functional
# Salmonella typhimurium [14] = test: Antibacterial activity against Salmonella Typhimurium ATCC 13311 incubated for 24 hrs followed by serial sub-cultivation for 24 hrs by microdilution; type: functional, Salmonella enterica subsp. enterica serovar Typhimurium; settings: Salmonella enterica, ATCC 13311, 24 h; method in brief: as §1
# Aspergillus niger [15] = test: Antifungal activity against Aspergillus niger ATCC 6275 after 72 hrs by serial dilution technique; type: functional; settings: ATCC 6275, 72 h; method in brief: as §2
# Salmonella typhimurium [16] = test: Antibacterial activity against Salmonella Typhimurium ATCC 13311 after 24 hrs by microdilution method; type: functional, Salmonella enterica subsp. enterica serovar Typhimurium; settings: Salmonella enterica, ATCC 13311, 24 h; method in brief: as §4
# Micrococcus flavus [17] = test: Antibacterial activity against Micrococcus flavus ATCC 10240 after 24 hrs by microdilution method; type: functional; settings: ATCC 10240, 24 h; method in brief: as §4
# Penicillium ochrochloron [18] = test: Antifungal activity against Penicillium ochrochloron ATCC 9112 incubated for 72 hrs followed by serial sub-cultivation for 72 hrs by serial dilution technique; type: functional; settings: ATCC 9112, 72 h; method in brief: as §3
# Aspergillus fumigatus [19] = test: Antifungal activity against Aspergillus fumigatus isolated from human incubated for 72 hrs followed by serial sub-cultivation for 72 hrs by serial dilution technique; type: functional; method in brief: as §3
# Talaromyces funiculosus [20] = test: Ratio of bifonazole to compound for Penicillium funiculosum ATCC 36839; type: functional
# Aspergillus ochraceus [21] = test: Antifungal activity against Aspergillus ochraceus ATCC 12066 incubated for 72 hrs followed by serial sub-cultivation for 72 hrs by serial dilution technique; type: functional; settings: ATCC 12066, 72 h; method in brief: as §3
# Aspergillus flavus [22] = test: Antifungal activity against Aspergillus flavus ATCC 9643 after 72 hrs by serial dilution technique; type: functional; settings: ATCC 9643, 72 h; method in brief: as §2
# Bacillus cereus [23] = test: Antibacterial activity against clinical isolate of Bacillus cereus after 24 hrs by microdilution method; type: functional; method in brief: as §4
# Penicillium ochrochloron [24] = test: Ratio of bifonazole to compound for Penicillium ochrochloron ATCC 9112; type: functional
# Trichoderma viride [25] = test: Antifungal activity against Trichoderma viride IAM 5061 after 72 hrs by serial dilution technique; type: functional; settings: IAM 5061, 72 h; method in brief: as §2
# Aspergillus ochraceus [26] = test: Ratio of bifonazole to compound for Aspergillus ochraceus ATCC 12066; type: functional
# Escherichia coli [27] = test: Antibacterial activity against Escherichia coli ATCC 35210 incubated for 24 hrs followed by serial sub-cultivation for 24 hrs by microdilution; type: functional; settings: ATCC 35210, 24 h; method in brief: as §1
# Staphylococcus aureus [28] = test: Antibacterial activity against Staphylococcus aureus ATCC 6538 incubated for 24 hrs followed by serial sub-cultivation for 24 hrs by microdilution method; type: functional; settings: ATCC 6538, 24 h; method in brief: as §1
# Listeria monocytogenes [29] = test: Antibacterial activity against Listeria monocytogenes NCTC 7973 incubated for 24 hrs followed by serial sub-cultivation for 24 hrs by microdilution; type: functional; settings: NCTC 7973, 24 h; method in brief: as §1
# Candida albicans [30] = test: Ratio of bifonazole to compound for Candida albicans isolated from human; type: functional
# Pseudomonas aeruginosa [31] = test: Antibacterial activity against Pseudomonas aeruginosa ATCC 27853 incubated for 24 hrs followed by serial sub-cultivation for 24 hrs by microdilution; type: functional; settings: ATCC 27853, 24 h; method in brief: as §1
# Aspergillus flavus [32] = test: Antifungal activity against Aspergillus flavus ATCC 9643 incubated for 72 hrs followed by serial sub-cultivation for 72 hrs by serial dilution technique; type: functional; settings: ATCC 9643, 72 h; method in brief: as §3
# Aspergillus ochraceus [33] = test: Ratio of ketoconazole to compound for Aspergillus ochraceus ATCC 12066; type: functional
# Candida albicans [34] = test: Antifungal activity against Candida albicans isolated from human after 72 hrs by serial dilution technique; type: functional; method in brief: as §2
# Bacillus cereus [35] = test: Antibacterial activity against clinical isolate of Bacillus cereus incubated for 24 hrs followed by serial sub-cultivation for 24 hrs by microdilution; type: functional; method in brief: as §1
# Listeria monocytogenes [36] = test: Antibacterial activity against Listeria monocytogenes NCTC 7973 after 24 hrs by microdilution method; type: functional; settings: NCTC 7973, 24 h; method in brief: as §4
# Penicillium ochrochloron [37] = test: Ratio of ketoconazole to compound for Penicillium ochrochloron ATCC 9112; type: functional
# Trichoderma viride [38] = test: Antifungal activity against Trichoderma viride IAM 5061 incubated for 72 hrs followed by serial sub-cultivation for 72 hrs by serial dilution technique; type: functional; settings: IAM 5061, 72 h; method in brief: as §3
# Trichoderma viride [39] = test: Ratio of bifonazole to compound for Trichoderma viride IAM 5061; type: functional
# Staphylococcus aureus [40] = test: Antibacterial activity against Staphylococcus aureus ATCC 6538 after 24 hrs by microdilution method; type: functional; settings: ATCC 6538, 24 h; method in brief: as §4
# Aspergillus niger [41] = test: Antifungal activity against Aspergillus niger ATCC 6275 incubated for 72 hrs followed by serial sub-cultivation for 72 hrs by serial dilution technique; type: functional; settings: ATCC 6275, 72 h; method in brief: as §3
# Escherichia coli [42] = test: Antibacterial activity against Escherichia coli ATCC 35210 after 24 hrs by microdilution method; type: functional; settings: ATCC 35210, 24 h; method in brief: as §4
# Enterococcus faecalis [43] = test: Antibacterial activity against Enterococcus faecalis isolated from human after 24 hrs by microdilution method; type: functional; method in brief: as §4
structure (smiles),measurement,setting,value
CCNc1nc(C)c(C(=O)/C=C/c2ccc([N+](=O)[O-])cc2)s1,MBC,Enterococcus faecalis [1],63.1 µM
same,Ratio,Pseudomonas aeruginosa [2],10
same,MIC,Talaromyces funiculosus [3],31.5 µM
same,Ratio,Aspergillus fumigatus [4],10
same,MIC,Penicillium ochrochloron [5],63.1 µM
same,MIC,Aspergillus ochraceus [6],63.1 µM
same,MFC,Candida albicans [7],63.1 µM
same,Ratio,Candida albicans [8],10
same,MFC,Talaromyces funiculosus [9],63.1 µM
same,MBC,Micrococcus flavus [10],94.6 µM
same,MIC,Aspergillus ochraceus [11],47.3 µM
same,MIC,Pseudomonas aeruginosa [12],47.3 µM
same,Ratio,Aspergillus niger [13],10
same,MBC,Salmonella typhimurium [14],63.1 µM
same,MIC,Aspergillus niger [15],47.3 µM
same,MIC,Salmonella typhimurium [16],47.3 µM
same,MIC,Micrococcus flavus [17],94.6 µM
same,MFC,Penicillium ochrochloron [18],78.8 µM
same,MFC,Aspergillus fumigatus [19],63.1 µM
same,Ratio,Talaromyces funiculosus [20],10
same,MFC,Aspergillus ochraceus [21],78.8 µM
same,MIC,Aspergillus flavus [22],63.1 µM
same,MIC,Bacillus cereus [23],63.1 µM
same,Ratio,Penicillium ochrochloron [24],10
same,MIC,Trichoderma viride [25],47.3 µM
same,Ratio,Aspergillus ochraceus [26],10
same,MBC,Escherichia coli [27],94.6 µM
same,MBC,Staphylococcus aureus [28],94.6 µM
same,MBC,Listeria monocytogenes [29],94.6 µM
same,Ratio,Candida albicans [30],10
same,MBC,Pseudomonas aeruginosa [31],63.1 µM
same,MFC,Aspergillus flavus [32],78.8 µM
same,Ratio,Aspergillus ochraceus [33],10
same,MIC,Candida albicans [34],31.5 µM
same,MBC,Bacillus cereus [35],94.6 µM
same,MIC,Listeria monocytogenes [36],94.6 µM
same,Ratio,Penicillium ochrochloron [37],10
same,MFC,Trichoderma viride [38],63.1 µM
same,Ratio,Trichoderma viride [39],10
same,MIC,Staphylococcus aureus [40],94.6 µM
same,MFC,Aspergillus niger [41],63.1 µM
same,MIC,Escherichia coli [42],94.6 µM
same,MIC,Enterococcus faecalis [43],47.3 µM
